Screening results as filed in PubChem BioAssay.
The entries come from a sample that favours hits as a whole.
UPR CHOP act – apoptotic UPR (CHOP) activation; CHO-CHOP luciferase reporter, luminescence; percent of tunicamycin response over DMSO baseline; activation, % at 10 µM; 330,000 compounds, 0.34% hits; AID 449763;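 active = at 10 µM dose, activation of 40% or more, normalized to positive control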;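 also: 100% = tunicamycin at 10 µg/mL and 0% = DMSO alone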
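Test system: CHO CHOP reporter cells. Input: 500 CHO-CHOP cells per well. Medium: F12 with 10% FBS. Technique: luciferase luminescence. Measure: percent activation relative to tunicamycin control. Dosing: 10 µM compound, 0.5% DMSO. Timing: 16-18 h cell attachment, then 6 h compound exposure, 37 °C.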
Dynein transport – dynein cargo transport inhibition | 3617.4 mouse cells, GR-EGFP nuclear translocation imaging; test concentration mostly 20 µM; stimulated with dexamethasone, 1 µM; stronger effect = lower value | 220,000 compounds, 0.47% hits | z-score, hits read low | AID 1381;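 active = plate z-score of nuclear minus cytoplasmic receptor signal below a set negative limit, without overly bright fluorescence or cell loss, cut at about -3.5 in these data, passing the limit was not always enough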;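 also: z-score of nuclear minus cytoplasmic ring GR-EGFP intensity difference per well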
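medium = tetracycline-free induction medium containing charcoal-stripped FBS | also added = 1.0 µM final dexamethasone stimulus | schedule = 48 h induction, 1 h compound, 30 min dex at 37 °C | technique = fixed, Hoechst-stained cells imaged at 10x for EGFP | measure = GR-EGFP nuclear translocation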
UPR XBP1 act – adaptive UPR (XBP1) activation. CHO-XBP1 luciferase reporter, IRE1-XBP1 UPR activation, luminescence; percent of tunicamycin response, DMSO as zero. activation, % at 20 µM. 330,000 compounds, 0.33% hits. AID 463104;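 active = versus positive control, 20 µM dose yields 30% or more activation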;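 also: 100% = tunicamycin at 10 µg/mL and 0% = DMSO only wells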
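Assay system: CHO-XBP1 luciferase reporter cells; Schedule: 6 h treatment, 37 °C; Detection: glow luminescence from Steady-Glo reagent; Benchmarks: high control tunicamycin 10 µg/mL final, low control DMSO vehicle only.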
L major viab – reduces viability of Leishmania major promastigotes; inhibition, % at 10 µM; 200,000 compounds, 9% hits; resazurin fluorescence viability; AID 1063; in the data active = inhibition above about 50%;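 also: promastigotes grown with compound for 44 hours at 28 °C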
T cruzi repl – T. cruzi replication inhibition | T. cruzi beta-gal in NIH3T3, luminescence, 90 h | inhibition, % (test concentration not listed) | 300,000 compounds, 1.4% hits;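 active = mean inhibition across valid replicates above about 55%, limit read from the data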;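 also: signal also drops with host cell toxicity which is not excluded here; 0% = plate median of DMSO wells and 100% = zero luminescence signal; higher percent means less beta-gal luminescence so fewer parasites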
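Material: NIH/3T3 host cells with β-galactosidase reporter T. cruzi; Input: 5,000 host fibroblasts per well; Medium: DMEM, 2% fetal bovine serum; Compound: 50 nL DMSO compound solution per well; Schedule: 3 h host attachment, then at least 90 h co-culture; Detection: luminescent β-galactosidase signal after 60 min lysis.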
CHOP inh – inhibitors of CHOP induction in ER stress response; CHO-K1 CHOP-promoter luciferase, tunicamycin-induced, 15-18 h; AID 2732; 220,000 compounds, 3.8% hits; inhibition, % at 10 µM;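 active = compounds that reduced the stress-induced luciferase reporter signal by more than about 70% of percent inhibition, limit read from the data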;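 also: 0% = tunicamycin plus vehicle and 100% = wells without tunicamycin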
Starred values were filed as active, the others as inactive; . = no result given.

SMILES	UPR CHOP act	Dynein transport	UPR XBP1 act	L major viab	T cruzi repl	CHOP inh
Cc1cc(N/N=C/c2ccccc2)nc(NCc2ccccc2)n1	2	0.17	-1	88*	35	44
CC(C)(C)c1ccc(S(=O)(=O)N2CCCCC2)cc1	0	0.049	-2	92*	24	45
CS(=O)(=O)c1ccc(NC(=O)CCCc2nc3ccccc3c(=O)[nH]2)cc1	0	.	0	.	-4	.
CCCCOC(=O)c1nc[nH]c1C(=O)OCCCC	2	-0.61	5	0	-5	6
O=C(Nc1ccccc1C(=O)O)c1cc(S(=O)(=O)N2CCCCC2)c(Cl)cc1Cl	2	.	3	.	58*	.
Cc1cc(C)cc(NC(=O)NCc2c(-c3ccccc3)noc2C)c1	0	0.6	-3	.	-11	14
COc1ccc(N(CC(=O)NCCC2=CCCCC2)S(C)(=O)=O)cc1	0	-0.99	-2	3	2	12
O=C(c1ccc(OC2CCN(Cc3ccccn3)CC2)cc1)N1CCCCO1	-1	-0.77	-2	67*	1	4
OC(CNCC1CCCCC1)COc1ccccc1 (configuration not stated)	-1	.	0	.	10	.
Cc1cc(NC(=O)c2cc3n(n2)C(C(F)(F)F)CC(c2ccco2)N3)n(-c2ccccc2)n1 (configuration not stated)	-1	-0.17	-3	17	25	76*
CC(CNCC1CCCO1)COc1ccccc1 (configuration not stated)	1	-0.07	0	62*	-5	-24
Cc1cccc(-c2cc3nc4c(c(NCc5ccco5)n3n2)CCCC4)c1	4	-0.2	4	67*	48	-27
CN(CC(=O)Nc1cccc(F)c1)C(=O)CN1C(=O)C2CCCCC2C1=O (configuration not stated)	3	.	0	.	.	.
Cc1nc(C/C(=N\Nc2ccccc2)c2ccc(O)cc2O)cs1	-1	-0.21	3	12	-11	53
COc1cc(-c2cc(C(=O)NN3CCN(C)CC3)c3ccccc3n2)cc(OC)c1OC	1	0.29	0	91*	-5	-19
CC(C)c1ccc(NC(=O)CCS(=O)(=O)c2cccc3nonc23)cc1	4	.	-2	.	8	.
Cc1ccc(NC(=O)CSc2nc3ccccc3c(=O)n2CCCN2CCCCC2)cc1C	1	-1.5	-2	100*	48	2
S=c1[nH]nc(C2CCCCC2)n1/N=C/c1ccc(Br)cc1	0	.	1	.	9	.
Cn1c(-c2ccccc2)cc2c3no[n+]([O-])c3ccc21	4	-0.16	4	3	73*	.
COc1ccc(OCCOCCN2CCc3ccccc3C2)cc1	-1	0.81	-3	93*	58*	0
Cc1cc(C)c2c(c1)-c1c(ssc1=S)C(C)(C)N2C(=O)CN1C(=O)c2ccccc2C1=O	1	0.39	-4	97*	15	-1
O=C(CCCSc1ccc(Cl)cc1)Nc1ccccc1O	-2	.	1	.	-23	.
Cc1cc(C)c2nc(NC(=O)c3ccc(OCC4CCCO4)cc3)sc2c1 (configuration not stated)	3	0.0022	4	73*	-9	34
C=CCn1c(NS(=O)(=O)c2ccccc2)c(S(=O)(=O)c2ccc(C)cc2)c2nc3ccccc3nc21	.	-0.17	.	-1	3	6
Cc1ccc(CN2CCN(Cc3ccc(-n4cccn4)cc3)CC2CCO)cc1 (configuration not stated)	-1	-0.8	-4	62*	29	-4
SMILES	UPR CHOP act	Dynein transport	UPR XBP1 act	L major viab	T cruzi repl	CHOP inh
COc1ccccc1-c1nnc(NC(=O)c2ccc(S(=O)(=O)N3CCOCC3)cc2)o1	-2	.	-5	.	0	.
COc1cc2ccccc2cc1C(=O)NNC(=O)c1ccccc1O	-1	.	-2	.	57*	.
O=C(Cc1ccccc1F)Nc1ccc(S(=O)(=O)N2CCCC2)cc1	1	.	1	.	.	.
Cc1ccc(SC(C)c2nc(-c3ccccc3)no2)cc1 (configuration not stated)	1	0.25	-1	3	-14	72*
Cc1ccc2c(c1)C1CN(C)CCC1N2S(=O)(=O)c1cccc(C(F)(F)F)c1 (configuration not stated)	-2	.	-2	.	.	.
Cc1occc1C(=O)N/N=C/C1=C(N2CCOCC2)C(=C\c2ccc(Cl)cc2Cl)/CC1	3	6.7	6	93*	14	-2
O=C(C1CCCN(Cc2ccncc2)C1)N1CCc2ccccc2C1 (configuration not stated)	-1	-0.69	0	91*	15	12
COc1ccc2sc(N(CCCN(C)C)C(=O)c3ccc(S(=O)(=O)N4CCc5ccccc5C4)cc3)nc2c1	29	.	-6	.	57*	.
CS(=O)(=O)Cc1ccc(C(=O)N2CCN(C(=O)c3cccs3)CC2)cc1	-1	.	0	.	.	.
Cc1cc(Br)ccc1NC(=O)CSCc1c(C)noc1C	0	.	0	.	.	.
Cc1ccc(CN(C)C(=O)COc2ccc(S(=O)(=O)N3CCCC3)cc2[N+](=O)[O-])c(C)c1	0	.	-1	.	.	.
C/C(=N\NC(=O)C1CC1c1ccccc1)c1cccc([N+](=O)[O-])c1 (configuration not stated)	-3	-1.1	-3	0	7	9
CN1/C(=C\C(=O)c2ccco2)C(C)(C)c2ccccc21	15	-0.36	-1	83*	31	25
O=[N+]([O-])c1nn(-c2ccc3c(c2)OCCO3)n(O)c1=NC1CCCC1	6	-0.36	1	18	90*	44
Cc1nc([N+](=O)[O-])cn1CC(=O)c1ccc(Br)cc1	-1	.	-1	.	3	.
